Source: ChEMBL document CHEMBL4130382, “Novel unsaturated glycyrrhetic acids derivatives: Design, synthesis and anti-inflammatory activity” (Eur J Med Chem, 2017)
The source made the active and inactive calls. No cut-off for these calls is given here.

Experiments:
[1] = Cytotoxicity against mouse RAW264.7 cells assessed as cell viability at 20 uM after 24 hrs by MTT assay (reference value: 100%); type: cell-based; settings: read-out: Activity
Method in brief: (§1)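 RAW264.7 cells seeded at 6×10^3 cells/well and cultured 24 h. Compounds diluted in DMEM for 24 h exposure. MTT 0.5 mg/mL added for 4 h, formazan dissolved in DMSO, OD read at 570 nm. Viability given as % of medium-only blank. Three independent experiments.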

RAW264.7 [2] = experiment: Antiinflammatory activity in mouse RAW264.7 cells assessed as inhibition of LPS-induced NO production by measuring nitrite level at 20 uM pretreated for 2 hrs followed by LPS challenge measured after 24 hrs by Griess assay; type: functional, cell-based
Method in brief: (§2)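 RAW264.7 cells grown in DMEM with 10% FBS plus penicillin/streptomycin at 37 °C and 5% CO2. Seeded at 1×10^5 cells/well and cultured 20 h. Pretreated 2 h with compounds in serum-free medium, then LPS 1 µg/mL for 24 h. Nitrite read with Griess reagent at 540 nm. Inhibition = (LPS-only − treated)/(LPS-only − medium blank) × 100%. Mean ± SD, n = 3.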

RAW264.7 [3] = experiment: Antiinflammatory activity in mouse RAW264.7 cells assessed as inhibition of LPS-induced NO production by measuring nitrite level at 40 uM pretreated for 2 hrs followed by LPS challenge measured after 24 hrs by Griess assay relative to control; type: functional; method in brief: as §2
[4] = Cytotoxicity against mouse RAW264.7 cells assessed as cell viability at 40 uM after 24 hrs by MTT assay (reference value: 100%); type: cell-based; settings: read-out: Activity; method in brief: as §1
RAW264.7 [5] = experiment: Antiinflammatory activity in mouse RAW264.7 cells assessed as inhibition of LPS-stimulated IL-6 production preincubated for 2 hrs followed by LPS stimulaton measured after 24 hrs by ELISA; type: functional, cell-based
Method in brief: (§3)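 Cells at 7×10^4/well cultured 24 h, then pretreated 2 h with 10–40 µM compound. LPS 1 µg/mL added for 24 h. IL-6 and TNF-α measured in supernatant by mouse ELISA kits.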

RAW264.7 [6] = experiment: Antiinflammatory activity in mouse RAW264.7 cells assessed as inhibition of LPS-stimulated TNF-alpha production preincubated for 2 hrs followed by LPS stimulaton measured after 24 hrs by ELISA; type: functional, cell-based; method in brief: as §3
RAW264.7 [7] = experiment: Antiinflammatory activity in mouse RAW264.7 cells assessed as inhibition of LPS-stimulated COX-2 production at 40 uM preincubated with compound followed by LPS stimulation measured after 24 hrs by Western blot relative to control; type: functional
Method in brief: (§4)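 Cells at 2×10^6/well cultured 24 h. Medium replaced with fresh medium containing 10–40 µM compound, or Bay 11-7082 20 µM as NF-κB inhibitor control, plus LPS 1 µg/mL for 24 h. Lysates in IP buffer with 1 mM PMSF; protein by BCA. Equal protein run on 12.5% SDS-PAGE, PVDF, ECL detection for iNOS and COX-2. Mean ± SD, n = 3.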

RAW264.7 [8] = experiment: Antiinflammatory activity in mouse RAW264.7 cells assessed as inhibition of LPS-stimulated iNOS production at 40 uM preincubated with compound followed by LPS stimulation measured after 24 hrs by Western blot relative to control; type: functional; method in brief: as §4
RAW264.7 [9] = experiment: Antiinflammatory activity in mouse RAW264.7 cells assessed as inhibition of LPS-stimulated COX-2 production preincubated with compound followed by LPS stimulation measured after 24 hrs by Western blot; type: functional, cell-based; method in brief: as §4
RAW264.7 [10] = experiment: Antiinflammatory activity in mouse RAW264.7 cells assessed as inhibition of LPS-stimulated iNOS production preincubated with compound followed by LPS stimulation measured after 24 hrs by Western blot; type: functional, cell-based; method in brief: as §4
[11] = biological target: Transcription factor p65 (Mus musculus) (UniProt Q04207); experiment: Inhibition of LPS-induced NFkappaB p65 phosphorylation in mouse RAW264.7 cells preincubated with compound followed by LPS stimulation measured after 30 mins by Western blot; type: cell-based
Method in brief: (§5)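 Cells at 2×10^6/well cultured 24 h, then given 10–40 µM compound with LPS 1 µg/mL for 30 min; Bay 11-7082 20 µM as control. Lysates in IP buffer with PMSF; equal protein on 12.5% SDS-PAGE, PVDF. Blocked in 5% milk/TBST, primary antibodies to phospho and total JNK, ERK1/2, p38, IκB and p65 at 1:1000 overnight at 4 °C, ECL detection. Mean ± SD, n = 3.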

[12] = biological target: Transcription factor p65 (Mus musculus) (UniProt Q04207); experiment: Inhibition of LPS-induced NFkappaB p65 nuclear translocation in mouse RAW264.7 cells at 20 to 40 uM preincubated for 1 hr followed by LPS stimulation measured after 3 hrs by DAPI staining-based immunofluorescence assay; type: cell-based
Method in brief: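 Cells at 7×10^4/well cultured 24 h, pretreated with 20 or 40 µM compound, then LPS 1 µg/mL for 3 h. Fixed in 4% formaldehyde, permeabilized with 0.3% Triton X-100, blocked with 5% BSA. Stained overnight with anti-p65, then Alexa Fluor 488 anti-rabbit; nuclei counterstained with DAPI and imaged.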

RAW264.7 [13] = experiment: Inhibition of LPS-induced ERK phosphorylation in mouse RAW264.7 cells at 40 uM preincubated with compound followed by LPS stimulation measured after 30 mins by Western blot; type: cell-based; method in brief: as §5
RAW264.7 [14] = experiment: Inhibition of LPS-induced JNK phosphorylation in mouse RAW264.7 cells at 10 to 40 uM preincubated with compound followed by LPS stimulation measured after 30 mins by Western blot; type: cell-based; method in brief: as §5
[15] = biological target: MAP kinase p38 (Mus musculus) (UniProt P47811+O08911+Q9WUI1+Q9Z1B7); experiment: Inhibition of LPS-induced p38 MAPK phosphorylation in mouse RAW264.7 cells at 10 to 40 uM preincubated with compound followed by LPS stimulation measured after 30 mins by Western blot; type: cell-based; method in brief: as §5

Chain of Transcription factor p65 (Mus musculus) (Q04207 whole entry): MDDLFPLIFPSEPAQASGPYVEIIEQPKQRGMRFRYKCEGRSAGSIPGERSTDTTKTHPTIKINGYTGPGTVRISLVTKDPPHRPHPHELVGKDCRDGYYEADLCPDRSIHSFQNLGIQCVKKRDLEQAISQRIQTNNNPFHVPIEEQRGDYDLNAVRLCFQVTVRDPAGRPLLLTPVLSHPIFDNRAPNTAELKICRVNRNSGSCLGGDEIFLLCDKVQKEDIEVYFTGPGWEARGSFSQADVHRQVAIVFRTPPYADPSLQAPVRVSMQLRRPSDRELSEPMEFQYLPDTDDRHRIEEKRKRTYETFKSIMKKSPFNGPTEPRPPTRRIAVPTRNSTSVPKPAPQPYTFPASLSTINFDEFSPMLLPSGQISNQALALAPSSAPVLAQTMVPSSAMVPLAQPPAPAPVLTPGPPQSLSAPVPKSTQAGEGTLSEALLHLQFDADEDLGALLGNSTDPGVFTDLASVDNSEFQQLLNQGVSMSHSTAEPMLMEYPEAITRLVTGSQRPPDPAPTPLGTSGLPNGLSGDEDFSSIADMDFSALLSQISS

SMILES: CC(O)CNC(=O)/C=C/[C@@]1(C)CC[C@]2(C)CC[C@]3(C)C(=CC(=O)[C@@H]4[C@@]5(C)CC[C@H](O)C(C)(C)[C@@H]5CC[C@]43C)[C@@H]2C1 (stereo not given in full)
- viability at 24 h, 20 µM [1]: 91.4%
- inhibition (RAW264.7 [2]): Active
- inhibition (RAW264.7 [3]): Active

SMILES: CC1(C)[C@@H](O)CC[C@]2(C)[C@H]3C(=O)C=C4[C@@H]5C[C@@](C)(/C=C/C(=O)NNc6ccccc6)CC[C@]5(C)CC[C@@]4(C)[C@]3(C)CC[C@@H]12
- viability at 24 h, 20 µM [1]: 94.8%
- inhibition (RAW264.7 [2]): inactive
- inhibition (RAW264.7 [3]): inactive

SMILES: CNC(=O)/C=C/[C@@]1(C)CC[C@]2(C)CC[C@]3(C)C(=CC(=O)[C@@H]4[C@@]5(C)CC[C@H](O)C(C)(C)[C@@H]5CC[C@]43C)[C@@H]2C1
- viability at 24 h, 40 µM [4]: 100%
- inhibition (RAW264.7 [2]): Active
- inhibition (RAW264.7 [3]): Active

SMILES: Cc1cccc(NC(=O)/C=C/[C@@]2(C)CC[C@]3(C)CC[C@]4(C)C(=CC(=O)[C@@H]5[C@@]6(C)CC[C@H](O)C(C)(C)[C@@H]6CC[C@]54C)[C@@H]3C2)c1
- viability at 24 h, 40 µM [4]: 99.3%
- inhibition (RAW264.7 [2]): inactive
- inhibition (RAW264.7 [3]): inactive

SMILES: CCN1CCN(C(=O)/C=C/[C@@]2(C)CC[C@]3(C)CC[C@]4(C)C(=CC(=O)[C@@H]5[C@@]6(C)CC[C@H](O)C(C)(C)[C@@H]6CC[C@]54C)[C@@H]3C2)CC1
- viability at 24 h, 40 µM [4]: 98.4%
- inhibition at 40 µM (RAW264.7 [3]): > 70%
- IC50 (RAW264.7 [5]): 15.5 µM
- inhibition (RAW264.7 [5]): Dose-dependent effect
- inhibition (RAW264.7 [6]): Dose-dependent effect

SMILES: CC1(C)[C@@H](O)CC[C@]2(C)[C@H]3C(=O)C=C4[C@@H]5C[C@@](C)(/C=C/C(=O)O)CC[C@]5(C)CC[C@@]4(C)[C@]3(C)CC[C@@H]12
- viability at 24 h, 40 µM [4]: 99.2%
- inhibition (RAW264.7 [2]): Active
- inhibition (RAW264.7 [3]): Active

SMILES: CC1(C)[C@@H](O)CC[C@]2(C)[C@H]3C(=O)C=C4[C@@H]5C[C@@](C)(/C=C/C(=O)NNC(N)=O)CC[C@]5(C)CC[C@@]4(C)[C@]3(C)CC[C@@H]12
- viability at 24 h, 20 µM [1]: 96.7%

SMILES: CC(=O)O[C@H]1CC[C@]2(C)[C@H]3C(=O)C=C4[C@@H]5C[C@@](C)(/C=C/C(=O)OCc6ccccc6)CC[C@]5(C)CC[C@@]4(C)[C@]3(C)CC[C@H]2C1(C)C
- viability at 24 h, 20 µM [1]: 96.9%
- inhibition (RAW264.7 [2]): inactive
- inhibition (RAW264.7 [3]): inactive

SMILES: CC1(C)[C@@H](O)CC[C@]2(C)[C@H]3C(=O)C=C4[C@@H]5C[C@@](C)(/C=C/C(=O)NCCO)CC[C@]5(C)CC[C@@]4(C)[C@]3(C)CC[C@@H]12
- viability at 24 h, 20 µM [1]: 93.6%
- inhibition (RAW264.7 [2]): Active
- inhibition (RAW264.7 [3]): Active

SMILES: CCNC(=O)/C=C/[C@@]1(C)CC[C@]2(C)CC[C@]3(C)C(=CC(=O)[C@@H]4[C@@]5(C)CC[C@H](O)C(C)(C)[C@@H]5CC[C@]43C)[C@@H]2C1
- viability at 24 h, 40 µM [4]: 92%
- inhibition (RAW264.7 [2]): Active
- inhibition (RAW264.7 [3]): Active

SMILES: CC1(C)[C@@H](O)CC[C@]2(C)[C@H]3C(=O)C=C4[C@@H]5C[C@@](C)(C(=O)O)CC[C@]5(C)CC[C@@]4(C)[C@]3(C)CC[C@@H]12 [ENOXOLONE]
- viability at 24 h, 40 µM [4]: 102%
- inhibition (RAW264.7 [2]): Active
- inhibition (RAW264.7 [3]): Active

SMILES: CC(C)N(C(=O)/C=C/[C@@]1(C)CC[C@]2(C)CC[C@]3(C)C(=CC(=O)[C@@H]4[C@@]5(C)CC[C@H](O)C(C)(C)[C@@H]5CC[C@]43C)[C@@H]2C1)C(C)C
- viability at 24 h, 20 µM [1]: 95.8%
- inhibition (RAW264.7 [2]): Active

SMILES: CN(C)C(=O)/C=C/[C@@]1(C)CC[C@]2(C)CC[C@]3(C)C(=CC(=O)[C@@H]4[C@@]5(C)CC[C@H](O)C(C)(C)[C@@H]5CC[C@]43C)[C@@H]2C1
- viability at 24 h, 40 µM [4]: 99.5%
- inhibition (RAW264.7 [2]): Active
- inhibition (RAW264.7 [3]): Active

SMILES: CC1(C)[C@@H](O)CC[C@]2(C)[C@H]3C(=O)C=C4[C@@H]5C[C@@](C)(/C=C/C(=O)N6CCOCC6)CC[C@]5(C)CC[C@@]4(C)[C@]3(C)CC[C@@H]12
- viability at 24 h, 40 µM [4]: 97.5%
- inhibition (RAW264.7 [2]): inactive
- inhibition (RAW264.7 [3]): inactive

SMILES: CC1(C)[C@@H](O)CC[C@]2(C)[C@H]3C(=O)C=C4[C@@H]5C[C@@](C)(/C=C/C(=O)NCCCCl)CC[C@]5(C)CC[C@@]4(C)[C@]3(C)CC[C@@H]12
- viability at 24 h, 40 µM [4]: 95%

SMILES: CC1(C)[C@@H](O)CC[C@]2(C)[C@H]3C(=O)C=C4[C@@H]5C[C@@](C)(/C=C/C(=O)NCCCN6CCOCC6)CC[C@]5(C)CC[C@@]4(C)[C@]3(C)CC[C@@H]12
- viability at 24 h, 40 µM [4]: 99.8%
- inhibition (RAW264.7 [2]): Active
- inhibition (RAW264.7 [3]): Active

SMILES: CN1CCN(C(=O)/C=C/[C@@]2(C)CC[C@]3(C)CC[C@]4(C)C(=CC(=O)[C@@H]5[C@@]6(C)CC[C@H](O)C(C)(C)[C@@H]6CC[C@]54C)[C@@H]3C2)CC1
- viability at 24 h, 40 µM [4]: 96.6%
- inhibition at 40 µM (RAW264.7 [3]): > 70%
- IC50 (RAW264.7 [5]): 13.3 µM
- inhibition (RAW264.7 [5]): Dose-dependent effect
- inhibition (RAW264.7 [6]): Dose-dependent effect
- inhibition at 40 µM (RAW264.7 [7]): 55.6%
- inhibition at 40 µM (RAW264.7 [8]): 76.9%
- inhibition (RAW264.7 [9]): Dose-dependent effect
- inhibition (RAW264.7 [10]): Dose-dependent effect
- inhibition [11]: Dose-dependent effect
- inhibition [12]: Active
- inhibition (RAW264.7 [13]): Active
- inhibition (RAW264.7 [14]): inactive
- inhibition [15]: inactive

SMILES: CC1(C)[C@@H](O)CC[C@]2(C)[C@H]3C(=O)C=C4[C@@H]5C[C@@](C)(/C=C/C(=O)NCCc6ccccc6)CC[C@]5(C)CC[C@@]4(C)[C@]3(C)CC[C@@H]12
- viability at 24 h, 20 µM [1]: 93%
- inhibition (RAW264.7 [2]): inactive
- inhibition (RAW264.7 [3]): inactive

SMILES: CC(C)NC(=O)/C=C/[C@@]1(C)CC[C@]2(C)CC[C@]3(C)C(=CC(=O)[C@@H]4[C@@]5(C)CC[C@H](O)C(C)(C)[C@@H]5CC[C@]43C)[C@@H]2C1
- viability at 24 h, 40 µM [4]: 97.6%
- inhibition (RAW264.7 [2]): Active

SMILES: CCOC(=O)/C=C/[C@@]1(C)CC[C@]2(C)CC[C@]3(C)C(=CC(=O)[C@@H]4[C@@]5(C)CC[C@H](OC(C)=O)C(C)(C)[C@@H]5CC[C@]43C)[C@@H]2C1
- viability at 24 h, 20 µM [1]: 94.3%
